{
  "source": "ChEMBL document CHEMBL1138687",
  "about": "“Pharmacological exploitation of the alpha1-adrenoreceptor antagonist doxazosin to develop a novel class of antitumor agents that block intracellular protein kinase B/Akt activation” (J Med Chem, 2004)",
  "data": [
    {"tested_on": "PC-3", "experiment": "Inhibition of prostate cancer (PC-3) cell proliferation", "type": "functional, cell-based", "settings": "Homo sapiens", "procedure,_shortened": "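PC-3 cells, 8000/well, grown in RPMI 1640 with 10% FBS at 37 °C, 5% CO2. Exposed to the test agent in 10% FBS-supplemented RPMI 1640 for 48 h in six replicates. MTT at 0.5 mg/mL then added for 2 h at 37 °C, reduced dye dissolved in DMSO, absorbance read at 570 nm. IC50 taken from cell viability.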", "units": {"IC50": "µM"}, "values": [
      {"smiles": "COc1cc2nc(N3CCN(S(=O)(=O)c4cccc(C(=O)O)c4)CC3)nc(N)c2cc1OC", "IC50": 53},
      {"smiles": "CCCCc1ccc(-c2ccc(S(=O)(=O)N3CCN(c4nc(N)c5cc(OC)c(OC)cc5n4)CC3)cc2)cc1", "IC50": 3.4},
      {"smiles": "COc1cc2nc(N3CCN(S(=O)(=O)c4ccc(C)cc4)CC3)nc(N)c2cc1OC", "IC50": 30},
      {"smiles": "COc1cc2nc(N3CCN(S(=O)(=O)c4cc(C(=O)O)c(Cl)cc4Cl)CC3)nc(N)c2cc1OC", "IC50": 52},
      {"smiles": "COc1cc2nc(N3CCN(S(=O)(=O)c4ccc(Cl)s4)CC3)nc(N)c2cc1OC", "IC50": 25},
      {"smiles": "COc1cc2nc(N3CCN(S(=O)(=O)c4cccc5ccccc45)CC3)nc(N)c2cc1OC", "IC50": 14},
      {"smiles": "COc1ccc(C(=O)N2CCN(c3nc(N)c4cc(OC)c(OC)cc4n3)CC2)cc1OC", "IC50": 71},
      {"smiles": "COc1cc2nc(N3CCN(C(=O)c4ccc([N+](=O)[O-])cc4)CC3)nc(N)c2cc1OC", "IC50": 75},
      {"smiles": "COc1cc2nc(N3CCN(S(=O)(=O)c4c(C(C)C)cc(C(C)C)cc4C(C)C)CC3)nc(N)c2cc1OC", "IC50": 24},
      {"smiles": "COc1cc2nc(N3CCN(S(=O)(=O)c4ccc(S(C)(=O)=O)cc4)CC3)nc(N)c2cc1OC", "IC50": 17},
      {"smiles": "COc1cc2nc(N3CCN(S(=O)(=O)c4cc(Cl)ccc4Cl)CC3)nc(N)c2cc1OC", "IC50": 60},
      {"smiles": "COc1cc2nc(N3CCN(S(=O)(=O)c4ccc(-c5cc6ccccc6c6ccccc56)cc4)CC3)nc(N)c2cc1OC", "IC50": 5.2},
      {"smiles": "COc1cc2nc(N3CCN(S(=O)(=O)c4ccc(C(=O)O)cc4)CC3)nc(N)c2cc1OC", "IC50": 53},
      {"smiles": "COc1cc2nc(N3CCN(C(=O)OCc4ccccc4)CC3)nc(N)c2cc1OC", "IC50": 63},
      {"smiles": "COc1cc2nc(N3CCN(S(=O)(=O)c4cccc5c(N(C)C)cccc45)CC3)nc(N)c2cc1OC", "IC50": 29},
      {"smiles": "COc1cc2nc(N3CCN(S(=O)(=O)c4ccc(Cl)cc4)CC3)nc(N)c2cc1OC", "IC50": 23},
      {"smiles": "COc1ccc(S(=O)(=O)N2CCN(c3nc(N)c4cc(OC)c(OC)cc4n3)CC2)cc1", "IC50": 39},
      {"smiles": "C=CCOc1cc2nc(N3CCN(S(=O)(=O)c4ccc(-c5ccccc5)cc4)CC3)nc(N)c2cc1OCC=C", "IC50": 3.3},
      {"smiles": "COc1cc2nc(N3CCN(S(=O)(=O)c4ccc(Br)cc4)CC3)nc(N)c2cc1OC", "IC50": 20},
      {"smiles": "COc1cc2nc(N3CCN(S(=O)(=O)c4ccccc4[N+](=O)[O-])CC3)nc(N)c2cc1OC", "IC50": 35},
      {"smiles": "COc1cc2nc(N3CCN(S(=O)(=O)c4cc(F)c(Cl)c(C(=O)O)c4)CC3)nc(N)c2cc1OC", "IC50": 56},
      {"smiles": "COc1cc2nc(N3CCN(S(=O)(=O)c4ccc(C(F)(F)F)cc4)CC3)nc(N)c2cc1OC", "IC50": 27},
      {"smiles": "COc1cc2nc(N3CCN(S(=O)(=O)c4ccc(I)cc4)CC3)nc(N)c2cc1OC", "IC50": 15},
      {"smiles": "COc1cc2nc(N3CCN(C(=O)C4COc5ccccc5O4)CC3)nc(N)c2cc1OC", "note": "(stereo not given) [DOXAZOSIN]", "IC50": 45},
      {"smiles": "COc1cc2nc(N3CCN(C(=O)c4cccc5ccccc45)CC3)nc(N)c2cc1OC", "IC50": 59},
      {"smiles": "CCCCOc1cc2nc(N3CCN(S(=O)(=O)c4ccc(-c5ccccc5)cc4)CC3)nc(N)c2cc1OCCCC", "IC50": 3.5},
      {"smiles": "COc1cc2nc(N3CCN(C(=O)c4ccc(C(C)(C)C)cc4)CC3)nc(N)c2cc1OC", "IC50": 47},
      {"smiles": "COc1cc2nc(N3CCN(C(=O)c4ccc(C(F)(F)F)cc4)CC3)nc(N)c2cc1OC", "IC50": "> 100"},
      {"smiles": "COc1cc2nc(N3CCN(S(=O)(=O)c4ccc(-c5ccc(C(F)(F)F)cc5)cc4)CC3)nc(N)c2cc1OC", "IC50": 3.3},
      {"smiles": "COc1cc2nc(N3CCN(C(=O)c4ccc(N)cc4)CC3)nc(N)c2cc1OC", "IC50": "> 100"},
      {"smiles": "COc1cc2nc(N3CCN(S(=O)(=O)c4cccc([N+](=O)[O-])c4)CC3)nc(N)c2cc1OC", "IC50": 32},
      {"smiles": "COc1cc2nc(N3CCN(S(=O)(=O)c4ccc(-c5ccc(C(C)(C)C)cc5)cc4)CC3)nc(N)c2cc1OC", "IC50": 10},
      {"smiles": "COc1cc2nc(N3CCN(S(=O)(=O)c4ccc(-c5ccc(C)cc5)cc4)CC3)nc(N)c2cc1OC", "IC50": 3.4},
      {"smiles": "COc1cc2nc(N3CCN(S(=O)(=O)c4ccc5ccccc5c4)CC3)nc(N)c2cc1OC", "IC50": 15},
      {"smiles": "COc1cc2nc(N3CCN(S(=O)(=O)c4ccc(OC(F)(F)F)cc4)CC3)nc(N)c2cc1OC", "IC50": 25},
      {"smiles": "COc1cc2nc(N3CCN(C(=O)c4ccc(Cl)cc4)CC3)nc(N)c2cc1OC", "IC50": 60},
      {"smiles": "COc1cc2nc(N3CCN(S(=O)(=O)c4ccc([N+](=O)[O-])cc4)CC3)nc(N)c2cc1OC", "IC50": 36},
      {"smiles": "COc1cc2nc(N3CCN(S(=O)(=O)c4ccc(C(C)(C)C)cc4)CC3)nc(N)c2cc1OC", "IC50": 4.1},
      {"smiles": "CC(C)Oc1cc2nc(N3CCN(S(=O)(=O)c4ccc(-c5ccccc5)cc4)CC3)nc(N)c2cc1OC(C)C", "IC50": 24},
      {"smiles": "COc1cc2nc(N3CCN(S(=O)(=O)c4ccc(N)cc4N)CC3)nc(N)c2cc1OC", "IC50": 67},
      {"smiles": "CCCOc1cc2nc(N3CCN(S(=O)(=O)c4ccc(-c5ccccc5)cc4)CC3)nc(N)c2cc1OCCC", "IC50": 2.5},
      {"smiles": "COc1cc2nc(N3CCN(C(=O)c4ccc(C#N)cc4)CC3)nc(N)c2cc1OC", "IC50": 68},
      {"smiles": "COc1cc2nc(N3CCN(C(=O)c4cccc(C#N)c4)CC3)nc(N)c2cc1OC", "IC50": 82},
      {"smiles": "COc1cc2nc(N3CCN(S(=O)(=O)c4ccc(-c5ccccc5)cc4)CC3)nc(N)c2cc1OC", "IC50": 4.2},
      {"smiles": "COc1cc2nc(N3CCN(S(=O)(=O)c4ccc(-c5ccc(S(C)(=O)=O)cc5)cc4)CC3)nc(N)c2cc1OC", "IC50": 7.2}
    ]}
  ]
}
